Shown are actives, neighbours in structure and some others; about 2.3% of the full set was active somewhere.
TRPC4 potent – positive allosteric modulators of TRPC4, primary screen, cell-based, mouse TRPC4beta, HEK293 mu-opioid, Fluo-4 calcium. B-score at 10 µM. DAMGO EC20, Fluo-4 Ca2+ flux; hits give high values. hit rate 0.42% among 310,000;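 active = B-score of calcium response area above 5 SD of library B-scores, with initial fluorescence ratio within 5 SD of library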;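 note: B-score of integrated fluorescence ratio over time as area under calcium response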
Target sequence (Q9QUQ5 whole entry, looked up): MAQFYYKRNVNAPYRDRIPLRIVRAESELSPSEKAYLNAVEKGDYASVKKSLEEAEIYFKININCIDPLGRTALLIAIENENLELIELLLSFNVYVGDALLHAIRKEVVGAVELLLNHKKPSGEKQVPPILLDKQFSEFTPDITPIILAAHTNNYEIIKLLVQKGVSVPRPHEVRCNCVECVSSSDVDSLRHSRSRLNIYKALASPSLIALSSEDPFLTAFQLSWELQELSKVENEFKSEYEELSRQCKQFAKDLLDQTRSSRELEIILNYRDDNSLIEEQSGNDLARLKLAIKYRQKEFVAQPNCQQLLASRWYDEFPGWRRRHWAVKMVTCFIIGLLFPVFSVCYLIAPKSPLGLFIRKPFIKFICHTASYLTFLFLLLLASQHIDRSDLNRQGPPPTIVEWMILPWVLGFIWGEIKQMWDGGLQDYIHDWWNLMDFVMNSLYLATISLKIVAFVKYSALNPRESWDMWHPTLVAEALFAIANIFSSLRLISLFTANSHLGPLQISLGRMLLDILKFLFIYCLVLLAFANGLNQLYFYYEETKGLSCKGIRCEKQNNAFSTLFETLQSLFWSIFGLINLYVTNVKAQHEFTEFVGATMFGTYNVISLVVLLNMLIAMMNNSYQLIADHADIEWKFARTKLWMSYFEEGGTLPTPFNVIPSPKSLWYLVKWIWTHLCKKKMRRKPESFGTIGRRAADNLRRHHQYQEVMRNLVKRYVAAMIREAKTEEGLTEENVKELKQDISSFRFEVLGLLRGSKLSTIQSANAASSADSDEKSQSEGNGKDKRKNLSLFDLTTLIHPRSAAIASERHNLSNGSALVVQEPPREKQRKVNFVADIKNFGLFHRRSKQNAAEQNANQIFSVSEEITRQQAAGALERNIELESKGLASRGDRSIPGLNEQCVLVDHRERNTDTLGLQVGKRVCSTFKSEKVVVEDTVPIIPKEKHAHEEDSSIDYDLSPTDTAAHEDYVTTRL
TRPC6 act – mouse TRPC6 channel activators, primary screen, cell-based, HEK293, membrane potential dye; HEK293-TRPC6 membrane potential dye fluorescence; hits give high values; B-score at 10 µM; hit rate 0.13% among 310,000; AID 2550, 2010;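 active = B-score of the integrated fluorescence ratio above library mean plus 3 SD, and starting fluorescence ratio within library mean plus 5 SD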;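 note: higher score means more depolarization so channel activation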
TRPC6 inh – mouse TRPC6 channel inhibitors, primary screen, cell-based, HEK293, membrane potential dye; ACh-evoked depolarization; hits give low values; B-score at 10 µM; hit rate 1.1% among 310,000; AID 2553, 2010;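 active = B-score under library mean minus 3 SD, initial fluorescence not abnormally high, positive integrated signal ratio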;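 note: B-score derived from integrated fluorescence ratio over the kinetic read; more negative B-score means stronger inhibition of depolarization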
TRPC4 block – inhibitors of mouse TRPC4 channel, primary screen, Fluo4 calcium, HEK293 TRPC4beta/mu-opioid cells. AID 2247, 2010. Short transient receptor potential channel 4 (Mus musculus), Q9QUQ5. DAMGO-evoked Fluo4 calcium flux; hits give low values. B-score at 10 µM. hit rate 0.39% among 300,000;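 active = B-score over 3 SD under the library average, no early fluorescence shift, positive overall ratio signal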
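Assay system: TRPC4beta/mu-opioid receptor HEK293 cell line; compound dosing: single concentration per test compound; detection: Fluo4 Ca2+ flux fluorescence; evaluation: per-well B score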
TRPC4 act – activators of mouse TRPC4 channel, primary screen, Fluo4 calcium, HEK293 TRPC4beta/mu-opioid cells | Short transient receptor potential channel 4 (Mus musculus), Q9QUQ5 | Fluo4 calcium fluorescence; hits give high values | B-score at 10 µM | hit rate 0.49% among 310,000 | AID 2237, 2010;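 active = B-score above 5 SD of library B-scores, and initial fluorescence ratio not above library mean plus 5 SD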;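 note: positive B-score marks a calcium rise read as TRPC4 activation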
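system = HEK293 cells stably co-expressing mouse TRPC4beta and mu-opioid receptor | schedule = Fluo4 dye loading 45 min at room temperature, 110 s recording | measure = B-scored integrated calcium fluorescence ratio | signal = Fluo4 calcium-sensitive dye fluorescence, kinetic, 1 Hz baseline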
TRPC4 spec 2 – second selectivity test of TRPC6 inhibitors: effect on mouse TRPC4 | HEK293 TRPC4/MOR, membrane potential dye fluorescence; channel activated by saturating DAMGO dose | shares compounds with TRPC6 inh | inhibition, % at 10 µM | hit rate 42% among 920;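 active = compounds whose fluorescence signal differed from control wells by over 3 SD, either direction, in both duplicate plates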
TRPC4 spec – mouse TRPC4 modulation by TRPC6 hits, confirmation, selectivity assay for TRPC6 inhibitor project, cell-based, HEK293 TRPC4/mu-opioid, membrane potential dye. shares compounds with TRPC6 inh. membrane potential fluorescence. activity change, negative = inhibition, % at 10 µM. hit rate 61% among 920;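 active = rise or fall in signal beyond 3 SD of buffer-only wells in both replicate plates, either sign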;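 note: integrated kinetic ratio of fluorescence range over baseline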
HEK293 MPD ctr 2-1 – nonspecific membrane potential effects, parental HEK293, confirmation, counter-screen for TRPC6 inhibitor project, cell-based, second counter screen; shares compounds with TRPC6 inh; parental HEK293 membrane potential dye fluorescence; maximal acetylcholine challenge after compound addition; signal change vs control, % at 10 µM; hit rate 31% among 920; AID 2779, 2010;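 active = membrane potential signal moving either way by over 3 SD of the maximum-effect control, in both duplicate plates, meaning non-specific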
HEK293 MPD ctr-1 – membrane potential modulation in parental HEK293, confirmation, counter-screen for TRPC6 inhibitor project, cell-based | shares compounds with TRPC6 inh | parental HEK293 membrane potential dye fluorescence | membrane potential signal change, % at 10 µM | hit rate 60% among 920;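 active = membrane potential signal shifting up or down by more than 3 SD of buffer-only wells, on both duplicate plates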
HEK293 MPD ctr-2 – parental HEK293 membrane potential modulation, confirmation, counter-screen for TRPC6 modulator project, cell-based. shares compounds with TRPC6 inh. membrane potential dye fluorescence. membrane potential signal change, % at 10 µM. hit rate 51% among 2,400;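 active = membrane potential signal moves up or down beyond 5 SD from buffer-only wells, on both duplicate plates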
HEK293 MPD ctr 2-2 – second check of TRPC6 modulator effects in parental HEK293 cells; inhibition, % at 10 µM; hit rate 14% among 2,400; AID 488926; membrane potential dye fluorescence; after compound, maximal acetylcholine stimulation; shares compounds with TRPC6 inh;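 active = membrane potential signal drops by more than 5 SD from the mean control signal, in both duplicate plates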;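 note: plate controls were acetylcholine ECmax control wells for no effect and buffer only wells for full effect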
TRPC4 ctr mod – TRPC4 modulation by TRPC6 hit compounds, confirmation, selectivity assay for TRPC6 modulator project, cell-based, HEK293 TRPC4/mu-opioid, membrane potential dye, mouse; hit rate 69% among 2,400; percent change from control (negative = decrease, positive = increase), % at 10 µM; shares compounds with TRPC6 inh; membrane potential fluorescence;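 active = membrane potential signal moved up or down beyond 5 SD of buffer control wells, in both duplicate plates, actives on both sides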;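 note: plate controls were assay buffer wells for no effect and DAMGO maximal-effect wells for full effect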
TRPC4/MOR inh 2 – second selectivity test of TRPC6 modulators against mouse TRPC4. shares compounds with TRPC6 inh. HEK293 TRPC4/mu-opioid, membrane potential dye fluorescence; stimulated with maximal-effect DAMGO. inhibition, % at 10 µM. hit rate 55% among 2,400. AID 488928;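 active = drop in membrane potential signal beyond 5 SD of the control wells in both duplicate plates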;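 note: TRPC4 counter screen for TRPC6 hits run under conditions tuned for TRPC6 not TRPC4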
TRPC6 inh conf – mouse TRPC6 channel inhibitors, confirmation, HEK293 cells, membrane potential dye, duplicate. shares compounds with TRPC6 inh. ACh-evoked depolarization. inhibition, % at 10 µM. hit rate 43% among 3,300;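 active = fluorescence ratio falls more than 5 SD below the full-stimulation control mean, in both duplicate runs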;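 note: integrated fluorescence ratio of peak minus minimum over baseline after agonist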
TRPC6 act conf – mouse TRPC6 channel activators, confirmation, HEK293 cells, membrane potential dye, duplicate; hit rate 11% among 2,800; activation, % at 10 µM; AID 488961, 2010; HEK293-TRPC6 membrane potential dye fluorescence, FDSS; shares compounds with TRPC6 inh;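 active = ratio signal rise beyond 5 SD above unstimulated control wells' mean, seen in both duplicate runs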;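 note: plate controls were buffer EC0 wells for no effect and acetylcholine ECmax response for full effect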
An asterisk follows results filed as active; ! = a repeat was not active.

For Cc1ccc(N2C=Nc3ccc(C)c4nc(C)cc2c34)cc1 the results were TRPC4 potent inactive, TRPC6 act inactive, TRPC6 inh -10.1*, TRPC4 block inactive, TRPC4 act inactive, HEK293 MPD ctr-2 -248.5%*, HEK293 MPD ctr 2-2 64.5%*, TRPC4 ctr mod -52.5%*, TRPC4/MOR inh 2 73.5%*, TRPC6 inh conf 60.5%* and TRPC6 act conf inactive.
`C(#Cc1ccccc1)C[N+]1(CC#Cc2ccccc2)CCCCC1` gave TRPC4 potent inactive, TRPC6 act inactive, TRPC6 inh -9.06*, TRPC4 block inactive, TRPC4 act inactive, TRPC4 spec 2 inactive, TRPC4 spec -0.2%*, HEK293 MPD ctr 2-1 inactive, HEK293 MPD ctr-1 0.7%*, TRPC6 inh conf 65.7%* and TRPC6 act conf inactive.
Cc1ccccc1Nc1c(-c2ccncc2)nc2ccc(Cl)cn12 was read as TRPC4 potent inactive, TRPC6 act inactive, TRPC6 inh -5.78*, TRPC4 block inactive, TRPC4 act inactive, HEK293 MPD ctr-2 inactive, HEK293 MPD ctr 2-2 inactive, TRPC4 ctr mod -15.5%*, TRPC4/MOR inh 2 70.0%*, TRPC6 inh conf inactive and TRPC6 act conf inactive.
Cc1ccc(OCC(O)Cn2c(=N)n(Cc3ccccc3)c3ccccc32)cc1 (centres undefined) was read as TRPC4 potent inactive, TRPC6 act inactive, TRPC6 inh -8.1*, TRPC4 block inactive, TRPC4 act inactive, TRPC4 spec 2 40.5%*, TRPC4 spec 10.9%*, HEK293 MPD ctr 2-1 258.5%*, HEK293 MPD ctr-1 8.5%*, TRPC6 inh conf inactive and TRPC6 act conf inactive.
Fc1ccc(NC(=S)NNc2ncc(C(F)(F)F)cc2Cl)c(F)c1 was read as TRPC4 potent inactive, TRPC6 act inactive, TRPC6 inh -6.49*, TRPC4 block inactive, TRPC4 act inactive, HEK293 MPD ctr-2 120.5%*, HEK293 MPD ctr 2-2 inactive, TRPC4 ctr mod 20.5%*, TRPC4/MOR inh 2 inactive and TRPC6 inh conf 50.5%*.
Nc1c2ccccc2nc2ccccc12 was read as TRPC4 potent inactive, TRPC6 act inactive, TRPC6 inh -10*, TRPC4 block inactive, TRPC4 act inactive, TRPC4 spec 2 43.0%*, TRPC4 spec -36.9%*, HEK293 MPD ctr 2-1 32.0%*, HEK293 MPD ctr-1 -420.5%*, TRPC6 inh conf 66.5%*! and TRPC6 act conf inactive.
`Cc1c(C)[n+](=O)c2c(n1[O-])CCCCC2` gave TRPC4 potent inactive, TRPC6 act inactive, TRPC6 inh -7.72*, TRPC4 block inactive, TRPC4 act inactive, TRPC4 spec 2 inactive, TRPC4 spec inactive, HEK293 MPD ctr 2-1 inactive, HEK293 MPD ctr-1 inactive, TRPC6 inh conf inactive and TRPC6 act conf inactive.
`O=C(Nc1cccc(S(=O)(=O)NC2=NCCC2)c1)c1cc(Cl)ccc1[N+](=O)[O-]` gave TRPC4 potent inactive, TRPC6 act inactive, TRPC6 inh inactive, TRPC4 block inactive and TRPC4 act inactive.
`Cc1ccc(C2N(c3ccccc3)C(=S)N3CCCN23)cc1` (centres undefined) gave TRPC4 potent inactive, TRPC6 act inactive, TRPC6 inh -7.51*, TRPC4 block inactive, TRPC4 act inactive, TRPC4 spec 2 inactive, TRPC4 spec inactive, HEK293 MPD ctr 2-1 inactive, HEK293 MPD ctr-1 inactive, TRPC6 inh conf 69.8%* and TRPC6 act conf inactive.
`O=[N+]([O-])c1ccccc1OCC(O)CN1CCN(CC(O)COc2ccccc2[N+](=O)[O-])CC1` (centres undefined) gave TRPC4 potent inactive, TRPC6 act inactive, TRPC6 inh inactive, TRPC4 block inactive and TRPC4 act inactive.
`Cc1nc(C(=O)NC2CCCCC2)sc1C1(C)CC(c2cccnc2)=NO1` (centres undefined) gave TRPC4 potent inactive, TRPC6 act inactive, TRPC6 inh inactive, TRPC4 block inactive and TRPC4 act inactive.
Screening Cc1cccc(-n2ncc3c(N4CCC5(CC4)OCCO5)ncnc32)c1 returned TRPC4 potent inactive, TRPC6 act inactive, TRPC6 inh inactive, TRPC4 block inactive and TRPC4 act inactive.
For CC(C)N1CCC(=NNC(=O)c2ccccc2[N+](=O)[O-])CC1 the results were TRPC4 potent inactive, TRPC6 act inactive, TRPC6 inh inactive, TRPC4 block inactive and TRPC4 act inactive.

Source: PubChem (Johns Hopkins Ion Channel Center)
